Measured values: PMC4873422 (Molecular cancer therapeutics, 2016)

Legend:
Type in all cases: cell-based, human
CAF19 cells = experiment: Monolayer proliferation assay; details: CAFs (CAF19), 72 h
Procedure, shortened: (§1)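 Monolayers were grown in DMEM with 10% serum at 37 °C, 5% CO2. Seeding was Pa03C tumor cells 2,000–3,000/well, EGFP-expressing CAF19 fibroblasts 4,000/well, or tumor plus CAFs at a 2:1 ratio. Test compound was added 24 h after seeding, and viability was read 72 h later. Dose-response data are Avg+SE, n=3–4. The 50% value came from a linear-regression fit at 50% survival.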

Pa03C + CAF19 co-culture = experiment: Monolayer proliferation assay; details: 2:1 tumor:CAF co-culture, 72 h
Procedure, shortened: as §1

[1] = tested on: p-STAT3 (Y705) in Pa03C cells; experiment: Immunoblot of p-STAT3; details: 10 μM, 4 hr pre-treatment, IL-6 25 ng/mL 15 min
Pa03C cells = experiment: Monolayer proliferation assay; details: tumor cells (Pa03C), 72 h
Procedure, shortened: as §1

Panc10.05 cells = experiment: Cell viability / proliferation screen; details: 72 h, Avg ± SE, n=4–5
Procedure, shortened: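 Panc10.05 patient-derived PDAC cells (STR-verified) were grown in DMEM with 10% serum at 37 °C, 5% CO2. Monolayers were seeded at 2,000–3,000 cells/well, and test compound was added 24 h after seeding. MTS tetrazolium read-out was taken 72 h later. Data from 4–5 repeats were pooled, and ED50 was taken from a linear-regression fit where percent survival equalled 50%.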

SMILES | IC50 (CAF19 cells) | IC50 (Pa03C + CAF19 co-culture) | phosphorylation of STAT3 at Y705 [1] | IC50 (Pa03C cells) | ED50 (Panc10.05 cells)
CN(CC(=O)N(Cc1ccc(C2CCCCC2)cc1)c1ccc(C(=O)O)c(O)c1)S(=O)(=O)c1c(F)c(F)c(F)c(F)c1F [BP-1-102] | 15.2 ± 2.7 µM | 16.4 ± 0.6 µM | inhibited phosphorylation of STAT3 at Y705 | 19.1 ± 0.9 µM | 
CN(CC(=O)N(Cc1ccc(C2CCCCC2)cc1)c1ccc(C(=O)O)cc1)S(=O)(=O)c1c(F)c(F)c(F)c(F)c1F [SH-4-54] | 7.6 ± 0.9 µM | 11.8 ± 1.1 µM | inhibited phosphorylation of STAT3 at Y705 | 9.2 ± 1.7 µM | 8.7 ± 1.9 µM
